Experimental data from different studies.
Compare with care: the assays were run in different laboratories.
HCK: Tyrosine-protein kinase HCK (HCK, Homo sapiens, UniProt P08631)

target	assay	conditions	measurement	result	Compound
HCK	cell-free assay	10 µM	remaining signal	0%	Cc1ccc(NC(=O)c2ccc(C)c(C(F)(F)F)c2)cc1C#Cc1nn(C2CCC(O)CC2)c2ncnc(N)c12 (stereo not shown)
HCK	enzyme activity, inhibitor, radiometric	1 µM	remaining activity	82%	CC(C)(C)c1nc2c(s1)c1nc(N)ncc1c1ccc(NS(=O)(=O)c3c(F)cccc3F)c(F)c12
HCK	cell-free assay, competition with immobilised ligand	1 µM	remaining binding	92%	Cc1c(NC(=O)c2cc(C(N)=O)nc3cc(F)ccc23)c(C(F)(F)F)nn1Cc1ccc(C(C)(C)C)cc1
HCK	enzyme activity, inhibitor	10 µM	inhibition	-12%	CNc1cccc2cc(C(=O)Nc3ccc(C(=O)O)cc3)c(=O)[nH]c12
HCK	cell-free assay	0.5 µM	remaining signal	11.9%	COc1cc(Nc2c(C#N)cnc3cc(OCCCN4CCN(C)CC4)c(OC)cc23)c(Cl)cc1Cl
HCK	cell-free assay, competition with immobilised ligand	1 µM	remaining binding	100%	CN(C(=O)c1ccccc1)c1cc(N(C)c2ccc3c(c2)CCc2ccc(C(=O)NCCN4CCOCC4)cc2C3=O)ccc1F
HCK	enzyme activity, inhibitor, radiometric	1 µM	remaining activity	101%	Cc1cnc(NC2CCOCC2)nc1-n1cnc(C(=O)NC(CN)c2cc(F)cc(Cl)c2)c1 (stereo not shown)
Tyrosine-protein kinase HCK, phosphorylated (HCK, Homo sapiens, UniProt P08631)	enzyme activity, inhibitor, radiometric	1 µM	inhibition	88%	CNC(=O)c1cc2c(Oc3ccc(NC(=O)C4(C(=O)Nc5ccc(F)cc5)CC4)cc3)ccnc2cc1OC
HCK	cell-free assay	20 µM	remaining signal	0.2%	Nc1ncnc2occ(-c3ccc(NC(=O)Nc4cc(C(F)(F)F)ccc4F)cc3)c12
HCK	cell-free assay	0.5 µM	remaining signal	88.3%	O=C1NC(=O)c2cc(Nc3ccc(F)cc3)c(Nc3ccc(F)cc3)cc21
HCK	cell-free assay, competition with immobilised ligand	1 µM	remaining binding	100%	COc1ccc2c(c1)O[C@H](c1ccc(OC)c(OC)c1)C[C@@H]2NC(=O)C1(c2ccc3c(c2)OC(F)(F)O3)CC1
HCK	enzyme activity, inhibitor	10 µM	inhibition	92%	CCN(CC)CCNC(=O)c1c(C)[nH]c(/C=C2\C(=O)Nc3ccc(F)cc32)c1C
HCK	cell-free assay	0.5 µM	remaining signal	63.8%	N#CCCc1ccc2c(c1)-c1[nH]c3ccc([N+](=O)[O-])cc3c1CC(=O)N2
HCK	cell-free assay, competition with immobilised ligand	1 µM	remaining binding	100%	CC(=O)N1CCC(c2ccc(C(=O)NC(=N)N)cc2C(F)(F)F)CC1
HCK	enzyme activity, inhibitor, FRET	10 µM	inhibition	19%	CN(C)C1CCN(CC#Cc2nn(C3CCCC3)c3nc(NCc4ccccc4)ncc23)C1 (stereo not shown)
HCK	cell-free assay, competition with immobilised ligand	1 µM	remaining binding	100%	CC(=O)c1c(NS(C)(=O)=O)c2cc(-c3ccc(Cl)cc3)c(-c3ccc(Cl)cc3Cl)nc2n(C)c1=O
HCK	cell-free assay	0.5 µM	remaining signal	73.3%	COc1cc2ncnc(Nc3ccc(F)c(Cl)c3)c2cc1OCCCN1CCOCC1
HCK	enzyme activity, inhibitor	5 µM	remaining activity	91.3%	O=C(Nc1cnn(-c2csc(C(=O)NC3COC3)c2)c1)Nc1c(F)cccc1Cl
HCK	enzyme activity, inhibitor	1 µM	inhibition	53%	COc1cc2ncnc(Nc3ccc(Oc4ccccc4)c(C)c3C)c2cc1OC
HCK	cell-free assay, competition with immobilised ligand	0.1 µM	remaining binding	91%	C[C@H](c1ccnc(Nc2nc3ccc(-c4cc(N(C)C)ncn4)cc3[nH]2)c1)N1CCN(C(=O)CC(F)(F)F)CC1
HCK	enzyme activity, inhibitor	5 µM	remaining activity	94%	O=C(Nc1cnn(-c2csc(C(=O)NC3COC3)c2)c1)Nc1ccccc1Cl
HCK	enzyme activity, inhibitor	1 µM	remaining activity	40.5%	CC(C)(O)[C@H]1CC[C@H](Nc2ccc3ncc(-c4cccc(C(F)(F)F)c4)n3n2)CC1
HCK	enzyme activity	23.5 nM	remaining activity	1.6%	Cc1ccc(C(=O)Nc2ccc(CN3CCN(C)CC3)c(C(F)(F)F)c2)cc1C#Cc1cnc2cccnn12
HCK	cell-free assay, competition with immobilised ligand	1 µM	remaining binding	100%	O=C(Nc1cccnn1)N1CC(C/C=C/c2cncc(Oc3ccc(C(F)(F)F)cn3)n2)C1
HCK	enzyme activity, inhibitor	0.3 µM	inhibition	21%	Cc1ccc(Nc2nccc(N(C)c3ccc4c(C)n(C)nc4c3)n2)cc1S(N)(=O)=O
